Screening results deposited in PubChem by Broad Institute.
DENV2 CPE: inhibitors of DENV2 cytopathic effect | DENV2-infected cells, cytopathic effect rescue, plate reader | AID 651640 | CPE inhibition, % at 9.99 µM | 1.7% of 350,000 active; in the data active = CPE inhibition above about 20%, passing the limit was not always enough; tested in BHK-21 cells;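 note: 0% = median of neutral control wells and 100% = median of positive control wells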
PglD DTNB: blocks C. jejuni PglD acetyltransferase activity; purified PglD enzyme, DTNB colorimetric CoA detection; inhibition, % at 12.5 µM; 0.098% of 360,000 active; AID 602405; in the data active = inhibition above about 16%, passing the limit was not always enough
C2C12 statin: suppressors of simvastatin-induced myotoxicity in C2C12 myotubes; ATP luminescence, 48 h; scaled: DMSO 0, geranylgeraniol control 100; rescue of ATP level, % at 7.49 µM; 0.78% of 330,000 active;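 active = mean ATP rescue above about 67%, or every replicate alone reaching that limit, limit read from the data, passing the limit was not always enough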;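 note: myotubes were challenged with 10 µM simvastatin during compound exposure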
FGF22 binding: binders of recombinant human FGF22 by thermal shift; Q9HCT0; SYPRO orange fluorescence; percent of sucrose octasulfate shift, DMSO zero; activity (Tm shift, normalised), % at 9.99 µM; 1.5% of 340,000 active; AID 651658;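 active = mean Tm shift, scaled 0 neutral to 100 positive control, at about 1.3% or above, every replicate too, limit read from the data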
XiGFP reactiv: reactivates the inactive X chromosome in mouse fibroblasts; XiGFP mouse fibroblasts, % GFP-positive cells imaging, 3 d; cells co-treated with 5-aza-dC sensitizer; scaled so ellipticine positive control = 100%; 0.055% of 360,000 active; activation, % at 7.58 µM;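 active = mean normalized replicate activation at least 10% and every replicate at or above 10%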;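 note: 0% = median of on-plate neutral control wells and 100% = ellipticine 6 µM median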
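System: SV40-immortalized XiGFP fibroblast cells, line 68-5-11 / Incubation: 3-day compound exposure, then 15 min fixation at room temperature / Compound: single concentration per compound, delivered by pin transfer / Buffer or medium: DMEM plus 5-aza-dC sensitizer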
E-sel inducer: E-selectin induction on HUVECs; P16581; activation, % at 7.58 µM; HUVEC E-selectin immunofluorescence imaging; normalized: neutral wells 0, TNF-alpha wells 100; 0.37% of 260,000 active; AID 686992;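 active = mean E-selectin-positive cell signal at least 10% of the positive control, reached in at least 60% of replicates, without over 20% cell loss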
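System: HUVEC, human umbilical vein endothelial cells; quantity: 3,000 cells/well; buffer or medium: EGM-2 medium, gelatin-coated wells; dosing: single-point compound dose; detection: immunofluorescence imaging; evaluation: % PE-positive cells; benchmarks: TNF-alpha, DMSO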
Active calls of the source: *; ? = inconclusive; nt = no result shown. A selection: hits, their analogues and other compounds. The true share with any hit is near 3.3%.

SMILES	DENV2 CPE	PglD DTNB	C2C12 statin	FGF22 binding	XiGFP reactiv	E-sel inducer
COc1ccc(NC(=O)Nc2ccc3c(c2)CC(=O)N([C@H](C)CO)C[C@@H](C)[C@H](CN(C)S(=O)(=O)c2cccs2)O3)cc1	?	1	12	-1	0	0
O=C(c1ccc(F)cc1)N1CC(=O)N2[C@H](C1)[C@H](c1ccc(C3=CCCC3)cc1)[C@@H]2CO	53*	nt	nt	nt	0	1
ClCc1csc(-c2ccccc2Cl)n1	-5	-2	nt	43*	0	2
Cc1noc(C)c1S(=O)(=O)Nc1cccc2c1O[C@@H](CN(C)S(=O)(=O)c1ccccc1)[C@@H](C)CN([C@@H](C)CO)C2=O	6	0	-51	0	0	0
CN1c2ccc(Br)cc2[C@H]2[C@H](CCN2C(=O)C2CCC2)[C@H]1CO	105*	nt	nt	nt	0	0
CCc1nnc(NC(=O)c2ccc(Br)c(S(=O)(=O)N3CCOCC3)c2)s1	-7	-6	9	nt	0	0
Cc1onc(-c2ccccc2)c1C(=O)N/N=C/c1c(F)cccc1Cl	79*	-6	-7	0	0	0
c1ccc(Cc2cc[n+](Cc3ccccn3)cc2)cc1	4	nt	nt	0	0	45*
COc1ccc(CN(C)C[C@@H]2Oc3ccc(NS(=O)(=O)c4ccc(F)cc4)cc3CC(=O)N([C@H](C)CO)C[C@@H]2C)cc1	23*	-1	18	0	0	-17
COc1ccc(-c2nc(NC(C)=O)sc2-c2ccc(OC)cc2)cc1	-2	0	nt	43*	0	0
COc1ccc(OC)c(S(=O)(=O)Nc2ccc3oc(C)c(C(C)=O)c3c2)c1	-6	4	4	0	0	nt
COc1ccc(C(O)c2nc(-c3cc(F)cc(F)c3)cs2)cc1 (stereo not given)	-7	6	20	0	0	0
C/C=C/c1ccc([C@@H]2[C@@H](CO)N3C(=O)CN(C(=O)c4cccc(F)c4)C[C@@H]23)cc1	-11	nt	nt	nt	0	0
COC(=O)CSc1nc(N)nc(C)c1Cl	-10	nt	nt	42	0	nt
C=CCSc1nc(=O)n2ccccc2n1	7	4	100*	0	0	-1
CCOC(=O)c1cc2c(n(-c3ccc(Cl)cc3)c1=O)CCCC2=O	-2	nt	nt	44*	0	nt
CCCC#Cc1cnc2c(c1)C(=O)N([C@@H](C)CO)C[C@@H](C)[C@H](CN(C)C(=O)Nc1ccccc1OC)O2	-7	2	19	1	0	0
Cn1nnc2c(sc3nc(N4CCOCC4)c4c(c32)CCCC4)c1=O	nt	1	118*	nt	nt	nt
COc1cccc(C(=O)N2C[C@H]3[C@@H](c4ccccc42)[C@H](CO)N3C(=O)c2ccc(F)cc2)c1	27*	-1	-15	nt	0	0
CN(C)C(=O)c1ccc(-c2ccc3c(c2)[C@H]2[C@H](CCN2C(=O)C2CCCCC2)[C@H](CO)N3C)cc1	10	nt	nt	0	0	0
C=C1CC(C)OC(c2ccccc2OCC(O)CN2CCCCC2)C1 (stereo not given)	nt	-6	115*	nt	nt	nt
O=[N+]([O-])c1cccc2c(S(=O)(=O)N3CCCCC3)cccc12	53*	0	-11	0	0	1
Cc1noc(C)c1NC(=O)Nc1ccc2c(c1)C(=O)N([C@@H](C)CO)C[C@@H](C)[C@H](CN(C)S(=O)(=O)c1c(C)noc1C)OCCCC[C@@H](C)O2	-12	-2	77*	-1	0	0
O=C(CCN1CCCCC1)NCC[C@@H]1CC[C@H](NC(=O)C2CCCCC2)[C@@H](CO)O1	-6	nt	nt	nt	0	0
C[C@@H]1CN([C@@H](C)CO)C(=O)c2cc(C3=CCCCC3)cnc2O[C@@H]1CN(C)Cc1cccnc1	20*	-2	42	0	1	0
C[C@H]1CN([C@@H](C)CO)C(=O)Cc2cc(NC(=O)Nc3cccc4ccccc34)ccc2O[C@@H]1CN(C)CC1CC1	5	-14	13	0	-1	0
CCCNC(=O)N(C)C[C@H]1Oc2ncc(C#CC3(O)CCCC3)cc2C(=O)N([C@@H](C)CO)C[C@@H]1C	1	4	18	0	0	0
